Assay results published in ChEMBL document CHEMBL3865810, “4-Aminoquinoline derivatives: Synthesis, in vitro and in vivo antiplasmodial activity against chloroquine-resistant parasites” (Eur J Med Chem, 2016).
≈ marks a conversion by molar mass, not a printed value. Calls of active or inactive are those of the source. The rule behind the calls is not given here.

Legend:
Plasmodium falciparum = test: Antiplasmodial activity against erythrocytic stage of chloroquine/pyrimethamine/cycloguanil resistant-Plasmodium falciparum FCR3 after 48 hrs by [3H]-hypoxanthine incorporation assay; type: functional; details: FCR-3/Gambia
Procedure, shortened: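 FCR3 P. falciparum, resistant to CQ (100 ng/mL) and pyrimethamine (15 nM), was synchronized to rings and grown at 1% parasitemia and 2% haematocrit in group O erythrocytes. Medium was RPMI 1640 with Albumax II, at 37 °C under 2% O2/5.5% CO2. Cells were exposed for 48 h to serial dilutions from 0.05 to 2x10^-6 mg/ml. Read-out was [3H]-hypoxanthine incorporation, in triplicate, two independent assays. IC50 came from dose-response curves.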

[1] = Cytotoxicity against human HuH7 cells after 72 hrs by MTT assay; type: toxicity, cell-based, Huh-7
Procedure, shortened: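 Huh-7 human hepatocellular carcinoma cells, 4 × 10^3 per well in DMEM with 10% FBS and 1% penicillin-streptomycin-glutamine. Exposed to eight 2-fold dilutions spanning 100 to 0.78 µg/mL for 72 h. MTT added for 2-4 h, then detergent solubilization for 2 h in the dark at room temperature; absorbance read at 570 nm. CC50 is the mean of at least two experiments run in duplicate.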

Plasmodium berghei [2] = test: Antiplasmodial activity against erythrocytic stage of chloroquine-resistant Plasmodium berghei ANKA infected in ip dosed BALB/c mouse assessed as reduction in parasitemia administered 3 hrs post infection for 4 days by Giemsa staining based microscopic assay; type: functional
Procedure, shortened: (§1)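 Peters' four-day suppressive test. Male naïve BALB/c mice, 25 ± 5 g, 4-5 weeks old, 5 per group, were infected ip on day 0 with 2x10^7 P. berghei ANKA parasitized erythrocytes. Dosing was ip from 2 mg/ml stocks in 10% DMSO, first given 1-3 h post-infection and repeated on days 1-3. Saline went to controls. On day 4, parasitemia was counted on Giemsa tail smears and activity = 100 − (treated/control mean parasitemia)×100.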

Plasmodium berghei [3] = test: Antiplasmodial activity against erythrocytic stage of chloroquine-resistant Plasmodium berghei ANKA infected in BALB/c mouse assessed as inhibition of parasitemia at 0.1 mg/kg/day, ip administered 3 hrs post infection for 4 days by Giemsa staining based microscopic assay relative to control; type: functional; procedure, shortened: as §1
Plasmodium berghei [4] = test: Antiplasmodial activity against erythrocytic stage of chloroquine-resistant Plasmodium berghei ANKA infected in BALB/c mouse assessed as inhibition of parasitemia at 1 mg/kg/day, ip administered 3 hrs post infection for 4 days by Giemsa staining based microscopic assay relative to control; type: functional; procedure, shortened: as §1
Plasmodium berghei [5] = test: Antiplasmodial activity against erythrocytic stage of chloroquine-resistant Plasmodium berghei ANKA infected in BALB/c mouse assessed as inhibition of parasitemia at 5 mg/kg/day, ip administered 3 hrs post infection for 4 days by Giemsa staining based microscopic assay relative to control; type: functional; procedure, shortened: as §1
Plasmodium berghei [6] = test: Antiplasmodial activity against erythrocytic stage of chloroquine-resistant Plasmodium berghei ANKA infected in BALB/c mouse assessed as inhibition of parasitemia at 10 mg/kg/day, ip administered 3 hrs post infection for 4 days by Giemsa staining based microscopic assay relative to control; type: functional; procedure, shortened: as §1
Plasmodium berghei [7] = test: Antiplasmodial activity against erythrocytic stage of chloroquine-resistant Plasmodium berghei ANKA infected in BALB/c mouse assessed as mean survival time at 0.1 to 10 mg/kg/day, ip administered 1 to 3 hrs post infection qd measured on day 4 post last dose by giemsa staining-based microscopic analysis; type: functional, organism-based
Procedure, shortened: (§2)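 BALB/c mice, 5 per group, were infected ip with 2x10^7 P. berghei ANKA parasitized erythrocytes. They were dosed ip at 0.1, 1, 5 or 10 mg/kg/day from 2 mg/ml stocks in 10% DMSO, starting 1-3 h post-infection, once daily on days 0-3. Saline went to controls. Groups were compared by Kaplan-Meier with a log-rank (Mantel-Cox) test.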

Mus musculus [8] = test: Toxicity in BALB/c mouse infected with erythrocytic stage of chloroquine-resistant Plasmodium berghei ANKA assessed as weight loss at 0.1 to 10 mg/kg/day, ip administered 3 hrs post infection for 4 days; type: organism-based; details: in vivo
Mus musculus [9] = test: Toxicity in BALB/c mouse assessed as mortality at 1000 mg/kg, ip measured up to 7 days; type: organism-based; details: in vivo, 168 h
Procedure, shortened: (§3)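 For the LD50 test, BALB/c mice were given single ip doses of 50, 100, 200, 500, 600, 800 or 1000 mg/kg BW and observed for mortality over 7 days.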

Mus musculus [10] = test: Toxicity in BALB/c mouse assessed as mortality at 500 mg/kg, ip measured up to 7 days; type: organism-based; details: in vivo, 168 h; procedure, shortened: as §3
[11] = Toxicity in ip dosed BALB/c mouse assessed as mortality measured up to7 days; type: organism-based; details: in vivo; procedure, shortened: as §3
[12] = Therapeutic index, ratio of LD50 for BALB/c mouse to ED50 for erythrocytic stage of chloroquine-resistant Plasmodium berghei ANKA infected in BALB/c mouse; details: read-out: Ratio LD50/ED50
Procedure, shortened: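 TI = LD50/ED50. LD50 was taken from BALB/c mice dosed ip at 50-1000 mg/kg and observed for 7 days. ED50 came from the P. berghei ANKA four-day suppressive test with ip dosing.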

Plasmodium berghei [13] = test: Antiplasmodial activity against erythrocytic stage of chloroquine-resistant Plasmodium berghei ANKA infected in ip dosed BALB/c mouse assessed as increase in mouse survival time administered once daily 3 hrs post infection for 4 consecutive days by Giemsa staining based microscopic assay; type: functional, organism-based; procedure, shortened: as §2

SMILES | IC50 (Plasmodium falciparum) [µg/mL] | CC50 at 72 h [1] [µg/mL] | also measured
Clc1ccc2c(Nc3ccccc3Br)ccnc2c1 | 0.17 (≈ 0.51 µM) | > 100 | –
CCN(CC)Cc1cc(Nc2ccnc3cc(Cl)ccc23)ccc1O [AMODIAQUINE] | – | – | ED50 (Plasmodium berghei [2]): 1.19 mg/kg; inhibition in vivo at 0.1 mg/kg/day (Plasmodium berghei [3]): 28%; inhibition in vivo at 1 mg/kg/day (Plasmodium berghei [4]): 48.2%; inhibition in vivo at 5 mg/kg/day (Plasmodium berghei [5]): 67.1%; inhibition in vivo at 10 mg/kg/day (Plasmodium berghei [6]): 94.1%
Fc1ccc(Nc2ccnc3cc(Cl)ccc23)c(F)c1 | 0.045 (≈ 0.155 µM) | > 100 | –
Clc1ccc(Cl)c(Nc2ccnc3cc(Cl)ccc23)c1 | 0.056 (≈ 0.173 µM) | > 100 | –
Cc1ccc(Nc2ccnc3cc(Cl)ccc23)c(C)c1 | 0.4 (≈ 1.41 µM) | > 100 | –
COc1cc(Nc2ccnc3cc(Cl)ccc23)cc(OC)c1OC | 0.64 (≈ 1.86 µM) | > 100 | –
Fc1ccc(Nc2ccnc3cc(Cl)ccc23)c(Cl)c1 | 0.065 (≈ 0.212 µM) | > 100 | –
Cc1cccc(C)c1Nc1ccnc2cc(Cl)ccc12 | 0.046 (≈ 0.163 µM) | > 100 | –
Cc1cc(F)ccc1Nc1ccnc2cc(Cl)ccc12 | 0.076 (≈ 0.265 µM) | > 100 | –
Fc1ccc(Nc2ccnc3cc(Cl)ccc23)cc1Cl | 1.9 (≈ 6.19 µM) | > 100 | –
Fc1ccc(Nc2ccnc3cc(Cl)ccc23)cc1 | 0.029 (≈ 0.106 µM) | > 100 | ED50 (Plasmodium berghei [2]): 2.06 mg/kg; inhibition in vivo at 0.1 mg/kg/day (Plasmodium berghei [3]): 21.6%; inhibition in vivo at 1 mg/kg/day (Plasmodium berghei [4]): 32%; inhibition in vivo at 5 mg/kg/day (Plasmodium berghei [5]): 54.2%; inhibition in vivo at 10 mg/kg/day (Plasmodium berghei [6]): 79.1%; Activity (Plasmodium berghei [7]): Active; Activity (Mus musculus [8]): Non-Toxic; Activity (Mus musculus [9]): Toxic; Activity (Mus musculus [10]): Non-Toxic; LD50 at 7 days [11]: 800 mg/kg; selectivity ratio [12]: 388; Activity (Plasmodium berghei [13]): Dose-dependent effect
Cc1cccc(Nc2ccnc3cc(Cl)ccc23)c1C | 0.036 (≈ 0.127 µM) | > 100 | –
Cc1ccc(Nc2ccnc3cc(Cl)ccc23)cc1C | 0.16 (≈ 0.566 µM) | > 100 | –
Cc1ccc(C)c(Nc2ccnc3cc(Cl)ccc23)c1 | 0.46 (≈ 1.63 µM) | > 100 | –
COc1ccc(OC)c(Nc2ccnc3cc(Cl)ccc23)c1 | 0.022 (≈ 0.0699 µM) | > 100 | ED50 (Plasmodium berghei [2]): 2.23 mg/kg; inhibition in vivo at 0.1 mg/kg/day (Plasmodium berghei [3]): 12%; inhibition in vivo at 1 mg/kg/day (Plasmodium berghei [4]): 21.7%; inhibition in vivo at 5 mg/kg/day (Plasmodium berghei [5]): 58.1%; inhibition in vivo at 10 mg/kg/day (Plasmodium berghei [6]): 93.4%; Activity (Plasmodium berghei [7]): Active; Activity (Mus musculus [8]): Non-Toxic; Activity (Mus musculus [9]): Toxic; Activity (Mus musculus [10]): Non-Toxic; LD50 at 7 days [11]: 800 mg/kg; selectivity ratio [12]: 359; Activity (Plasmodium berghei [13]): Dose-dependent effect
Clc1ccc(Nc2ccnc3cc(Cl)ccc23)c(Cl)c1 | 0.76 (≈ 2.35 µM) | > 100 | –
Fc1cccc(Nc2ccnc3cc(Cl)ccc23)c1 | 0.098 (≈ 0.359 µM) | > 100 | –
